Test system: HEK-293T
Test: Multiplex assay against HEK293T
Assay type: toxicity, cell-based
Conditions: human
Outline: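 Compound was added to live cells that had been stained at seeding with Hoechst33342, BioTracker Green Microtubule Cytoskeleton Dye, MitoTracker Red and Annexin V Alexa Fluor 680, and imaging followed on a CQ1 microscope at 37°C and 5% CO2. CellPathfinder machine-learning gating divided cells into Hoechst high-intensity objects or normal cells, normal cells into healthy, pyknosed or fragmented nuclei, and pyknosed cells into mitotic or apoptotic. Tubulin, mitochondrial-mass and membrane-permeability phenotypes are per cents of healthy-nucleus cells.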

[1] = 12 h, 1 µM, compound concentration 1 uM, replicate 1
[2] = 12 h, 1 µM, compound concentration 1 uM, replicate 2
[3] = 12 h, 10 µM, compound concentration 10 uM, replicate 1
[4] = 12 h, 10 µM, compound concentration 10 uM, replicate 2
[5] = 24 h, 1 µM, compound concentration 1 uM, replicate 1
[6] = 24 h, 1 µM, compound concentration 1 uM, replicate 2
[7] = 24 h, 10 µM, compound concentration 10 uM, replicate 1
[8] = 24 h, 10 µM, compound concentration 10 uM, replicate 2
[9] = 48 h, 1 µM, compound concentration 1 uM, replicate 1
[10] = 48 h, 1 µM, compound concentration 1 uM, replicate 2
[11] = 48 h, 10 µM, compound concentration 10 uM, replicate 1
[12] = 48 h, 10 µM, compound concentration 10 uM, replicate 2

Structure (SMILES): Nc1nc(CC(=O)Nc2ccc(CCNC[C@H](O)c3ccccc3)cc2)cs1 [MIRABEGRON]
- Population Apoptotic (%) [1]: 22%
- Population Fragmented Nuclei (%) [1]: 5%
- Population Healthy Nuclei (%) [1]: 84%
- Population Hoechst High Intensity Objects (%) [1]: 5%
- Population Membrane Permeable-Phenotype (%) [1]: 0%
- Population Mitochondria Different-Phenotype (%) [1]: 45%
- Population Mitotic Cells (%) [1]: 77%
- Population Normal (%) [1]: 94%
- Population Pyknosed Nuclei (%) [1]: 10%
- Population Tubulin-Different-Phenotype (%) [1]: 19%
- Total Cell Count [1]: 455
- Population Apoptotic (%) [2]: 55%
- Population Fragmented Nuclei (%) [2]: 8%
- Population Healthy Nuclei (%) [2]: 80%
- Population Mitochondria Different-Phenotype (%) [2]: 56%
- Population Mitotic Cells (%) [2]: 44%
- Population Pyknosed Nuclei (%) [2]: 11%
- Total Cell Count [2]: 332
- Population Apoptotic (%) [3]: 32%
- Population Fragmented Nuclei (%) [3]: 5%
- Population Healthy Nuclei (%) [3]: 77%
- Population Hoechst High Intensity Objects (%) [3]: 7%
- Population Membrane Permeable-Phenotype (%) [3]: 0%
- Population Mitochondria Different-Phenotype (%) [3]: 51%
- Population Mitotic Cells (%) [3]: 67%
- Population Normal (%) [3]: 92%
- Population Pyknosed Nuclei (%) [3]: 17%
- Population Tubulin-Different-Phenotype (%) [3]: 41%
- Total Cell Count [3]: 423
- Population Apoptotic (%) [4]: 44%
- Population Fragmented Nuclei (%) [4]: 11%
- Population Healthy Nuclei (%) [4]: 74%
- Population Hoechst High Intensity Objects (%) [4]: 8%
- Population Mitochondria Different-Phenotype (%) [4]: 64%
- Population Mitotic Cells (%) [4]: 56%
- Population Normal (%) [4]: 91%
- Population Pyknosed Nuclei (%) [4]: 14%
- Population Tubulin-Different-Phenotype (%) [4]: 29%
- Total Cell Count [4]: 388
- Population Apoptotic (%) [5]: 28%
- Population Fragmented Nuclei (%) [5]: 10%
- Population Healthy Nuclei (%) [5]: 80%
- Population Hoechst High Intensity Objects (%) [5]: 2%
- Population Membrane Permeable-Phenotype (%) [5]: 0%
- Population Mitochondria Different-Phenotype (%) [5]: 30%
- Population Mitotic Cells (%) [5]: 71%
- Population Normal (%) [5]: 97%
- Population Pyknosed Nuclei (%) [5]: 9%
- Population Tubulin-Different-Phenotype (%) [5]: 14%
- Total Cell Count [5]: 635
- Population Apoptotic (%) [6]: 27%
- Population Fragmented Nuclei (%) [6]: 8%
- Population Healthy Nuclei (%) [6]: 83%
- Population Hoechst High Intensity Objects (%) [6]: 3%
- Population Mitochondria Different-Phenotype (%) [6]: 41%
- Population Mitotic Cells (%) [6]: 72%
- Population Normal (%) [6]: 96%
- Population Pyknosed Nuclei (%) [6]: 7%
- Population Tubulin-Different-Phenotype (%) [6]: 13%
- Total Cell Count [6]: 390
- Population Apoptotic (%) [7]: 31%
- Population Fragmented Nuclei (%) [7]: 8%
- Population Healthy Nuclei (%) [7]: 77%
- Population Hoechst High Intensity Objects (%) [7]: 4%
- Population Membrane Permeable-Phenotype (%) [7]: 0%
- Population Mitochondria Different-Phenotype (%) [7]: 32%
- Population Mitotic Cells (%) [7]: 68%
- Population Normal (%) [7]: 95%
- Population Pyknosed Nuclei (%) [7]: 13%
- Population Tubulin-Different-Phenotype (%) [7]: 23%
- Total Cell Count [7]: 552
- Population Apoptotic (%) [8]: 35%
- Population Fragmented Nuclei (%) [8]: 9%
- Population Healthy Nuclei (%) [8]: 82%
- Population Hoechst High Intensity Objects (%) [8]: 5%
- Population Mitochondria Different-Phenotype (%) [8]: 49%
- Population Mitotic Cells (%) [8]: 64%
- Population Normal (%) [8]: 94%
- Population Pyknosed Nuclei (%) [8]: 7%
- Total Cell Count [8]: 524
- Population Apoptotic (%) [9]: 18%
- Population Fragmented Nuclei (%) [9]: 13%
- Population Healthy Nuclei (%) [9]: 80%
- Population Hoechst High Intensity Objects (%) [9]: 1%
- Population Membrane Permeable-Phenotype (%) [9]: 1%
- Population Mitochondria Different-Phenotype (%) [9]: 14%
- Population Mitotic Cells (%) [9]: 81%
- Population Normal (%) [9]: 98%
- Population Pyknosed Nuclei (%) [9]: 5%
- Population Tubulin-Different-Phenotype (%) [9]: 10%
- Total Cell Count [9]: 1141
- Population Apoptotic (%) [10]: 28%
- Population Fragmented Nuclei (%) [10]: 17%
- Population Healthy Nuclei (%) [10]: 76%
- Population Hoechst High Intensity Objects (%) [10]: 0%
- Population Mitochondria Different-Phenotype (%) [10]: 21%
- Population Mitotic Cells (%) [10]: 71%
- Population Normal (%) [10]: 99%
- Total Cell Count [10]: 662
- Population Apoptotic (%) [11]: 26%
- Population Fragmented Nuclei (%) [11]: 12%
- Population Healthy Nuclei (%) [11]: 78%
- Population Hoechst High Intensity Objects (%) [11]: 3%
- Population Membrane Permeable-Phenotype (%) [11]: 0%
- Population Mitochondria Different-Phenotype (%) [11]: 25%
- Population Mitotic Cells (%) [11]: 73%
- Population Normal (%) [11]: 96%
- Population Pyknosed Nuclei (%) [11]: 8%
- Population Tubulin-Different-Phenotype (%) [11]: 16%
- Total Cell Count [11]: 818
- Population Apoptotic (%) [12]: 28%
- Population Healthy Nuclei (%) [12]: 80%
- Population Hoechst High Intensity Objects (%) [12]: 2%
- Population Mitochondria Different-Phenotype (%) [12]: 30%
- Population Mitotic Cells (%) [12]: 71%
- Population Normal (%) [12]: 97%
- Population Pyknosed Nuclei (%) [12]: 6%
- Population Tubulin-Different-Phenotype (%) [12]: 15%
- Total Cell Count [12]: 750

— ChEMBL document CHEMBL5058577, “EUbOPEN Chemogenomics Library 2 (Multiplex)” (2022)
